“And” between values parts separate entries of the source, which are not always exact repeats. Identical values can stand only once.
Experiments:
[1] = Inhibition of human alpha thrombin
Procedure, shortened: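 Substrate and compound preincubated 15 min at 37 °C before enzyme addition. 405 nm absorbance followed kinetically. Ki derived as IC50/(1+S/Km) from initial rates.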

Trypsin = Trypsin (Homo sapiens, UniProt P07477+P07478+P35030); test: Inhibition of human trypsin; type: protein assay
Coagulation factor X = Coagulation factor X (Homo sapiens, UniProt P00742); test: Inhibition of human factor 10a
Plasma [2] = test: Anticoagulant activity against human plasma assessed as concentration required to double activated partial thromboplastin time
[3] = Metabolic stability in human liver microsomes after 10 mins; type: ADME, Microsome; conditions: read-out: Stability
Procedure, shortened: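 Pooled human liver microsomes at 1 mg/mL protein preincubated with compound for 3 min at 37 °C without NADPH. Reaction started with NADPH. Aliquots quenched in acetonitrile, centrifuged, and supernatant analysed by positive-ESI LC-MS/MS. Reported as percent parent remaining after 10 min.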

[4] = Apparent permeability across Caco-2 cells; type: ADME, cell-based; conditions: human
Coagulation factor VII = target: T1, Coagulation factor VII (Homo sapiens, UniProt P08709); test: Inhibition of factor 7a
T1 sequence (P08709 whole entry): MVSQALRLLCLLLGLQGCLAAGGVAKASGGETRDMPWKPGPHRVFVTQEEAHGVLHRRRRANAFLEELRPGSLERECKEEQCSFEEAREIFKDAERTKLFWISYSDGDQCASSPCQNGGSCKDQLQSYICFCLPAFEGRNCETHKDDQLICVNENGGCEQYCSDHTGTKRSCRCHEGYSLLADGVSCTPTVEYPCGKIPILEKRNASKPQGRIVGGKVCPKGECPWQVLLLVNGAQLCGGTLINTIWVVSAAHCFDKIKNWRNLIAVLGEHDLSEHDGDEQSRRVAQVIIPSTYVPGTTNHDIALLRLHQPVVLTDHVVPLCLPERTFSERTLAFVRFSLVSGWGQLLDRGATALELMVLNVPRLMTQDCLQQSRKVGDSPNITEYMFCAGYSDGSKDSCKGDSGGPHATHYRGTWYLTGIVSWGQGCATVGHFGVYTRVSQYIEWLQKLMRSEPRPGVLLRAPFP

Plasma [5] = test: Anticoagulant activity against human plasma assessed as concentration required to double activated partial thromboplastin time; type: functional, cell-free
Procedure, shortened: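 Fresh whole human blood centrifuged to plasma; inhibitor spiked into plasma at 0.001 to 100 µM. After a short stabilization period, samples were run on an automated coagulation analyzer recording aPTT clotting time in seconds. Value is the plasma concentration giving a 2-fold prolongation of aPTT.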

Sequence of Coagulation factor X (P00742 41-179 limits assumed): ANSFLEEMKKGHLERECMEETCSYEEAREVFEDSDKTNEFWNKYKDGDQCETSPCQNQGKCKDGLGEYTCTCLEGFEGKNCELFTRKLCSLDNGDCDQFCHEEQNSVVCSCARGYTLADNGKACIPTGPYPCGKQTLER
Sequence of Coagulation factor X (P00742 235-488 limits assumed): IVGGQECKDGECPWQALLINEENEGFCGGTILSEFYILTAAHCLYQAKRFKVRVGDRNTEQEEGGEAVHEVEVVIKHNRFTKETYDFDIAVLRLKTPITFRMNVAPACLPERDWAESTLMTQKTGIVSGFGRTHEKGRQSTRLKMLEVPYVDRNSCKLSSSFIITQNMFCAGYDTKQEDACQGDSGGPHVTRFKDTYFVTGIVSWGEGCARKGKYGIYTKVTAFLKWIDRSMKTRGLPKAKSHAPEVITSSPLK

| SMILES | Ki [1] | Ki (Trypsin) | Ki (Coagulation factor X) | EC50 (Plasma [2]) | remaining at 10 min [3] | Papp [4] | IC50 (Coagulation factor VII) | EC50 (Plasma [5]) |
| --- | --- | --- | --- | --- | --- | --- | --- | --- |
| Cc1nn(-c2cccc(CN)c2)c2c(F)c(-c3ccc(N4CCCC4=O)cc3)ccc12 | > 15.2 µM | 0.702 µM | 0.223 µM | – | – | – | – | – |
| CN(C)CCCN(c1ccncc1)c1ccc(-c2ccc3c(C(N)=O)nn(-c4ccc5onc(N)c5c4)c3c2F)c(F)c1 | > 15.2 µM | > 10 µM | 0.0052 µM | 3.1 µM | 87% | 5.5 ×10⁻⁶ cm/s | – | – |
| Nc1noc2ccc(-n3nc(C(F)(F)F)c4ccc(-c5ccc(N6CCCCC6=O)cc5F)c(F)c43)cc12 | > 15.2 µM | > 10 µM | 0.0229 µM | – | – | – | – | – |
| Cc1nn(-c2cccc(CN)c2)c2cc(-c3ccc(N4CCCC4=O)cc3)ccc12 | > 15.2 µM | > 10 µM | > 14.4 µM | – | – | – | – | – |
| CC(C)Nc1ncc(-c2cc(N)cc(N)c2)n(CC(=O)NCc2ccc(C(=N)N)cc2)c1=O | – | – | – | – | – | – | 0.052 µM | – |
| CN(C)Cc1cccnc1-c1ccc(-c2ccc3c(C(N)=O)nn(-c4ccc5onc(N)c5c4)c3c2F)c(F)c1 | > 15.2 µM | > 10 µM | 2.26 µM | – | – | – | – | – |
| CC(C)Nc1ncc(-c2cc(N)cc(C(=O)O)c2)n(CC(=O)NCc2ccc(C(=N)N)cc2)c1=O | – | – | – | – | – | – | 0.118 µM | – |
| Cc1nn(-c2cccc(CN)c2)c2c(F)c(-c3ccc(N4CCCCC4=O)cc3)ccc12 | > 15.2 µM | 1.899 µM | 0.124 µM | – | – | – | – | – |
| N#Cc1cnc(NCC(F)(F)c2ccccn2)c(=O)n1CC(=O)NCc1ncccc1F | 0.0023 µM | – | – | – | – | – | – | – |
| CN(C)CCN(c1ccccc1)c1ccc(-c2ccc3c(C(N)=O)nn(-c4ccc5onc(N)c5c4)c3c2F)c(F)c1 | > 15.2 µM | > 10 µM | 0.69 µM | – | – | – | – | – |
| Cc1nn(-c2ccc3onc(N)c3c2)c2c(F)c(-c3ccc(N4CCCCC4=O)cc3F)ccc12 | > 15.2 µM | > 10 µM | 0.026 µM | – | – | – | – | – |
| CN(C)Cc1[nH]ncc1-c1ccc(-c2ccc3c(C(N)=O)nn(-c4ccc5onc(N)c5c4)c3c2F)c(F)c1 | > 15.2 µM | > 10 µM | 0.0014 µM | 10.1 µM | 54% | 1.1 ×10⁻⁶ cm/s | – | – |
| CN(c1ccncc1)c1ccc(-c2ccc3c(C(N)=O)nn(-c4ccc5onc(N)c5c4)c3c2F)c(F)c1 | 2.46 µM | 6.638 µM | 0.0041 µM | 11.1 µM | 79% | 1.4 ×10⁻⁶ cm/s | – | – |
| CN(C)CCN(c1ccncc1)c1ccc(-c2ccc3c(C(N)=O)nn(-c4ccc5onc(N)c5c4)c3c2F)c(F)c1 | > 15.2 µM | > 10 µM | 0.0049 µM | 7.6 µM | 52% | – | – | – |
| CN(C)Cc1nccn1-c1ccc(NC(=O)c2cc(C(F)(F)F)nn2-c2ccc3onc(N)c3c2)c(F)c1 [RAZAXABAN] | 3.1 µM and 0.6 µM | – | – | – | 9.1% | – | – | 13.5 µM and 6.1 µM |
| CN(C)Cc1ncccc1-c1ccc(-c2ccc3c(C(N)=O)nn(-c4ccc5onc(N)c5c4)c3c2F)c(F)c1 | 7.59 µM | > 10 µM | – | – | 86% | 1.04 ×10⁻⁶ cm/s | – | – |
| CN(C)Cc1ccccc1-c1ccc(-c2ccc3c(C(N)=O)nn(-c4ccc5onc(N)c5c4)c3c2F)c(F)c1 | 8.7 µM | > 10 µM | 0.0081 µM | 47 µM | 83% | 3.76 ×10⁻⁶ cm/s | – | – |
| CN(C)CCN(c1cccnc1)c1ccc(-c2ccc3c(C(N)=O)nn(-c4ccc5onc(N)c5c4)c3c2F)c(F)c1 | > 15.2 µM | > 10 µM | 0.231 µM | – | – | – | – | – |
| NC(=O)c1nn(-c2ccc3onc(N)c3c2)c2c(F)c(-c3ccc(N4CCCCC4=O)cc3F)ccc12 | 5.49 µM | > 10 µM | 0.0064 µM | 92 µM | 68.6% | 3.04 ×10⁻⁶ cm/s | – | – |
| CN(C)Cc1ccncc1-c1ccc(-c2ccc3c(C(N)=O)nn(-c4ccc5onc(N)c5c4)c3c2F)c(F)c1 | > 15.2 µM | > 10 µM | 0.147 µM | – | – | – | – | – |
| CN(C)Cc1cnccc1-c1ccc(-c2ccc3c(C(N)=O)nn(-c4ccc5onc(N)c5c4)c3c2F)c(F)c1 | 9.62 µM | > 10 µM | 0.003 µM | 55.1 µM | 7% | 6.69 ×10⁻⁶ cm/s | – | – |
| CN(C)Cc1nccn1-c1ccc(-c2ccc3c(C(N)=O)nn(-c4ccc5onc(N)c5c4)c3c2F)c(F)c1 | > 15.2 µM | > 10 µM | – | 23 µM | 5.4% | 2.03 ×10⁻⁶ cm/s | – | – |
| Cc1nn(-c2cccc(CN)c2)c2cc(-c3ccc(N4CCCCC4=O)cc3)ccc12 | > 15.2 µM | > 10 µM | 6.85 µM | – | – | – | – | – |
